According to ChEMBL document CHEMBL3286322, “Synthesis and anti-cholinesterase activity of new 7-hydroxycoumarin derivatives” (Eur J Med Chem, 2014):
Calls of active or inactive are those of the source. The rule behind the calls is not given here.

Key:
[1] = target: T1, Acetylcholinesterase (Electrophorus electricus, UniProt O42275); test: Inhibition of electric eel AChE using acetylthiocholine iodide as substrate by spectrophotometer analysis
[2] = Antioxidant activity assessed as ferric ion reducing activity using fe3+-TPTZ measured per gram of protein by FRAP assay; format: functional
Outline: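 Reducing power measured against a FRAP reagent prepared by mixing acetate buffer (pH 3.6), 10 mM TPTZ in 40 mM HCl, and 20 mM ferric chloride hexahydrate. Test compounds act as reductants, converting the ferric tripyridyl triazine complex to the blue ferrous form, which is read colorimetrically. The method follows Benzie and Strain.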

[3] = target: Cholinesterase (Equus caballus, UniProt P81908); test: Inhibition of equine serum BChE using butyrylthiocholine iodide as substrate by spectrophotometer analysis
Outline: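 Compound stocks were made in DMSO/ethanol (1:9) and diluted to final concentrations with 0.1 M potassium phosphate buffer, pH 8.0. IC50 values are mean ± SE of three independent experiments.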

[4] = Neuroprotective activity in rat PC12 cells assessed as inhibition H2O2-induced reduction of cell viability at 5 uM after 24 hrs by MTT assay; format: functional, cell-based; conditions: PC-12
Outline: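 PC12 cells were differentiated in serum-free medium with NGF (50 ng/ml) for 5 days until neurite outgrowth appeared. Cells were preincubated with compound at 1, 5 or 10 for 3 h, then challenged with H2O2 (300). Viability is expressed relative to the H2O2-treated group.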

[5] = target: T1, Acetylcholinesterase; test: Inhibition of electric eel AChE using acetylthiocholine as substrate by Lineweavere-Burk plot
Outline: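 Compound stocks were made in DMSO/ethanol (1:9) and diluted in 0.1 M potassium phosphate buffer, pH 8.0. Initial AChE velocity was measured at inhibitor levels of 0, 0.64, 1.27 and 2.55 across varied acetylthiocholine concentrations. Inhibition type was read from a Lineweaver–Burk plot, and Ki was calculated from a secondary plot.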

[6] = Cytotoxicity against rat PC12 cells at 1 to 10 uM; format: cell-based; conditions: pc-12, 10 µM
[7] = Neuroprotective activity in rat PC12 cells assessed as inhibition H2O2-induced reduction of cell viability at 1 to 10 uM after 24 hrs by MTT assay; format: functional, cell-based; conditions: PC-12
Outline: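 PC12 cells differentiated with NGF (50 ng/ml) in serum-free medium for 5 days, until neurite outgrowth was seen by microscopy. Cells were pre-incubated with compound at 1, 5 or 10 for 3 h, then exposed to H2O2 (300). Viability was expressed relative to the H2O2-only group. A reference compound was run at 5.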

Chain of Cholinesterase (P81908 whole entry): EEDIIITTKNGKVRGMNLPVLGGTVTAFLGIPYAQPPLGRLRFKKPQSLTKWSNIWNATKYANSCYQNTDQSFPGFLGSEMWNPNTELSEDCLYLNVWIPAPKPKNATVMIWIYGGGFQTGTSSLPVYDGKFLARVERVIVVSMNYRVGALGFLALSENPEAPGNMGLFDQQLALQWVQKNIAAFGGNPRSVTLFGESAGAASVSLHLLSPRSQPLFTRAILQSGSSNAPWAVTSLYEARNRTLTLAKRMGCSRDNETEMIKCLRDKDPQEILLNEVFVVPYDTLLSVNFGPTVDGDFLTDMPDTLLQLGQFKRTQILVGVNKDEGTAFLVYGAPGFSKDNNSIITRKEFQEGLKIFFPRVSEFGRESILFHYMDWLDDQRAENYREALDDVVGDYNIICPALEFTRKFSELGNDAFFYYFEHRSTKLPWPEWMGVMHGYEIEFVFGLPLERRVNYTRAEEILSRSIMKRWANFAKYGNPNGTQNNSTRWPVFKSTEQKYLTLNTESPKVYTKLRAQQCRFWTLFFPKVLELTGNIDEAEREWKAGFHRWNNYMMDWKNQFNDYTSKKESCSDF
T1 sequence (O42275 whole entry): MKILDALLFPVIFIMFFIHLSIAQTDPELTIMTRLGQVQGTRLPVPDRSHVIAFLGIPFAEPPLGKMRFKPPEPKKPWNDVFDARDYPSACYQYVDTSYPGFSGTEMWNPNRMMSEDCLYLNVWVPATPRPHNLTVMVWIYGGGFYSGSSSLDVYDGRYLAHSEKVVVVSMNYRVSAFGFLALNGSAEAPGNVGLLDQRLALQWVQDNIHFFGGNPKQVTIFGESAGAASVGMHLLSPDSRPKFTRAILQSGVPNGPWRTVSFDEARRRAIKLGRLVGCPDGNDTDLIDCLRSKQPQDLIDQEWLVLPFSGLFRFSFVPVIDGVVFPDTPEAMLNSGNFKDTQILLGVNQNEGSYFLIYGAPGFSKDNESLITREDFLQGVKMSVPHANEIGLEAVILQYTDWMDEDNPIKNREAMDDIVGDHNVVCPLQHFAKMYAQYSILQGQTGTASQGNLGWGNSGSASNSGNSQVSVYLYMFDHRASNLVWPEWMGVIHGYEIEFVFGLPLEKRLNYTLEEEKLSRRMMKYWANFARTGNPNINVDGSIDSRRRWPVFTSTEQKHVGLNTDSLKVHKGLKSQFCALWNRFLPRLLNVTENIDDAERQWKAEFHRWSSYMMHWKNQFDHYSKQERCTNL

SMILES	IC50 [1] [µM]	Activity [2] [µmol]	IC50 [3] [µM]	Activity [4]	Ki [5] [µM]	Activity [6]	Activity [7]
O=C(CCCOc1ccc2ccc(=O)oc2c1)N1CCN(c2ccc(F)cc2)CC1	50	1.37	75	–	–	–	–
Cc1cc(=O)oc2cc(OCCCC(=O)N3CCN(c4ccccc4F)CC3)ccc12	16.4	0.1	29	–	–	–	–
Cc1cc(=O)oc2cc(OCCCC(=O)N3CCN(c4ccc(Cl)c(Cl)c4)CC3)ccc12	4.38	0.05	250	–	–	–	–
Cc1cc(=O)oc2cc(OCCCC(=O)N3CCN(c4ccccc4O)CC3)ccc12	6.2	2.01	184	–	–	–	–
O=C(COc1ccc2ccc(=O)oc2c1)N1CCN(c2ccccc2F)CC1	34.5	0.07	86	–	–	–	–
O=C(CCCOc1ccc2ccc(=O)oc2c1)N1CCN(c2ccccc2F)CC1	6.9	0.15	15	–	–	–	–
O=C(CCCOc1ccc2ccc(=O)oc2c1)N1CCN(c2ccccc2O)CC1	7	2.82	280	–	–	–	–
O=C1O[C@H]([C@@H](O)CO)C(O)=C1O	–	7.26	–	–	–	–	–
O=C(CCCOc1ccc2ccc(=O)oc2c1)N1CCN(c2ccc(Cl)c(Cl)c2)CC1	26	0.78	80	–	–	–	–
Cc1cc(=O)oc2cc(OCCCC(=O)N3CCN(c4ccccc4)CC3)ccc12	20.8	0.07	68	–	–	–	–
O=c1c(O)c(-c2ccc(O)c(O)c2)oc2cc(O)cc(O)c12	–	10.8	–	Active	–	–	–
O=C(COc1ccc2ccc(=O)oc2c1)N1CCN(c2ccc(Cl)c(Cl)c2)CC1	26.8	2.01	120	–	–	–	–
Cc1cc(=O)oc2cc(OCCCC(=O)N3CCN(c4ccc(F)cc4)CC3)ccc12	41.6	0.08	24	–	–	–	–
COc1ccc(CCNC(=O)COc2ccc3ccc(=O)oc3c2)cc1OC	74	5.43	163	–	–	–	–
O=C(CCCOc1ccc2ccc(=O)oc2c1)N1CCC(O)(c2ccc(Br)cc2)CC1	73	0.03	180	–	–	–	–
Cc1cc(=O)oc2cc(OCCCC(=O)N3CCC(O)(c4ccc(Br)cc4)CC3)ccc12	34.6	0.06	141	–	–	–	–
O=C(CCCOc1ccc2ccc(=O)oc2c1)N1CCN(c2ccccc2)CC1	3.43	1.13	120	–	–	–	–
O=C(COc1ccc2ccc(=O)oc2c1)NC1CCN(Cc2ccccc2)CC1	1.6	0.06	42	–	1.32	Non-toxic	Active
O=C(COc1ccc2ccc(=O)oc2c1)N1CCC(Cc2ccccc2)CC1	9.8	0.05	46	–	–	–	–
O=C(COc1ccc2ccc(=O)oc2c1)N1CCN(c2ccccc2)CC1	33	1.94	50	–	–	–	–
O=C(CCCOc1ccc2ccc(=O)oc2c1)N1CCC(Cc2ccccc2)CC1	6.9	1.61	387	–	–	–	–
